# Reference: ChEMBL document CHEMBL1122231, “Synthesis, benzodiazepine receptor binding, and anticonvulsant activity of 2,3-dihydro-3-oxo-5H-pyrido[3,4-b][1,4]benzothiazine-4-carbonitriles” (J Med Chem, 1983)
# How the values were obtained:
# [1] = target: GABA-A receptor; anion channel; assay: Inhibition of binding of tritiated 3[H]diazepam radioligand to rat brain homogenates; type: tissue-based
# Summary of the method: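 Rat brain membranes incubated with [3H]diazepam (final 4 μM) and six to eight concentrations of test drug, 30 °C for 10 min, then 4 °C for 20 min. Reactions were stopped by vacuum filtration through glass-fiber filters. Nonspecific binding was defined with 4 μM unlabeled diazepam. IC50 is the concentration giving 50% inhibition of [3H]diazepam binding to membranes.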
# Mus musculus [2] = assay: Inhibition of pentylenetetrazole (PTZ) induced convulsions in mice at 100 mg/kg after 60 min; 2/10; type: functional
# Mus musculus [3] = assay: Inhibition of pentylenetetrazole (PTZ) induced convulsions in mice at 4 mg/kg after 30 min; type: functional; conditions: 0.5 h
# Mus musculus [4] = assay: Inhibition of pentylenetetrazole (PTZ) induced convulsions in mice at 10 mg/kg after 60 min; 0/10; type: functional
# Mus musculus [5] = assay: Inhibition of pentylenetetrazole (PTZ) induced convulsions in mice at 64 mg/kg after 30 min; 5/10; type: functional
# Mus musculus [6] = assay: Inhibition of pentylenetetrazole (PTZ) induced convulsions in mice at 4 mg/kg after 30 min; 0/10; type: functional
# Mus musculus [7] = assay: Inhibition of pentylenetetrazole (PTZ) induced convulsions in mice at 64 mg/kg after 60 min; 2/10; type: functional
# Mus musculus [8] = assay: Inhibition of pentylenetetrazole (PTZ) induced convulsions in mice at 10 mg/kg after 60 min; 1/10; type: functional
# Mus musculus [9] = assay: Inhibition of pentylenetetrazole (PTZ) induced convulsions in mice at 64 mg/kg after 30 min; 0/10; type: functional
# Mus musculus [10] = assay: Inhibition of pentylenetetrazole (PTZ) induced convulsions in mice at 64 mg/kg after 60 min; 0/10; type: functional
# Mus musculus [11] = assay: Inhibition of pentylenetetrazole (PTZ) induced convulsions in mice at 4 mg/kg after 30 min; 1/10; type: functional
# Mus musculus [12] = assay: Inhibition of pentylenetetrazole (PTZ) induced convulsions in mice at 64 mg/kg after 30 min; 2/10; type: functional
# Mus musculus [13] = assay: Inhibition of pentylenetetrazole (PTZ) induced convulsions in mice at 4 mg/kg after 30 min; 2/10; type: functional
# Mus musculus [14] = assay: Inhibition of pentylenetetrazole (PTZ) induced convulsions in mice at 64 mg/kg after 60 min; 7/10; type: functional
# Mus musculus [15] = assay: Inhibition of pentylenetetrazole (PTZ) induced convulsions in mice at 64 mg/kg after 60 min; 1/10; type: functional
# Mus musculus [16] = assay: Minimum effective dose after intraperitoneal administration; type: functional; conditions: ip, read-out: MED
# Mus musculus [17] = assay: Inhibition of pentylenetetrazole (PTZ) induced convulsions in mice at 64 mg/kg after 30 min; 4/10; type: functional
# Mus musculus [18] = assay: Inhibition of pentylenetetrazole (PTZ) induced convulsions in mice at 64 mg/kg after 30 min; 1/10; type: functional
# Mus musculus [19] = assay: Inhibition of pentylenetetrazole (PTZ) induced convulsions in mice at 100 mg/kg after 60 min; 6/10; type: functional
# Mus musculus [20] = assay: Inhibition of pentylenetetrazole (PTZ) induced convulsions in mice at 64 mg/kg after 60 min; 10/10; type: functional
# Mus musculus [21] = assay: Inhibition of pentylenetetrazole (PTZ) induced convulsions in mice at 10 mg/kg after 60 min; type: functional; conditions: 1 h
# Mus musculus [22] = assay: Inhibition of pentylenetetrazole (PTZ) induced convulsions in mice at 10 mg/kg after 60 min; 3/10; type: functional
# Mus musculus [23] = assay: Inhibition of pentylenetetrazole (PTZ) induced convulsions in mice at 100 mg/kg after 60 min; 8/10; type: functional
smiles,measurement,setting,value
N#Cc1c(O)ncc2c1Nc1ccc(Cl)cc1S2,IC50,[1],320 nM
same,No. of mice protected,Mus musculus [2],2
CNC1=Nc2ccc(Cl)cc2C(c2ccccc2)=[N+]([O-])C1 [CHLORDIAZEPOXIDE],IC50,[1],442 nM
same,ED50,Mus musculus [3],1.25 mg/kg
N#Cc1c(O)ncc2c1Nc1ccc(Br)cc1S2,No. of mice protected,Mus musculus [4],0
same,No. of mice protected,Mus musculus [5],5
same,IC50,[1],8000 nM
same,No. of mice protected,Mus musculus [6],0
same,No. of mice protected,Mus musculus [2],2
COc1cc2c(cc1OC)Sc1cnc(O)c(C#N)c1N2,No. of mice protected,Mus musculus [7],2
same,IC50,[1],100000 nM
same,No. of mice protected,Mus musculus [8],1
CN1c2ccccc2Sc2cnc(O)c(C#N)c21,IC50,[1],314 nM
same,No. of mice protected,Mus musculus [6],0
same,No. of mice protected,Mus musculus [9],0
same,No. of mice protected,Mus musculus [10],0
N#Cc1c(O)ncc2c1Nc1ccc([N+](=O)[O-])cc1S2,IC50,[1],800 nM
same,No. of mice protected,Mus musculus [6],0
same,No. of mice protected,Mus musculus [8],1
same,No. of mice protected,Mus musculus [2],2
N#Cc1c(O)ncc2c1Nc1ccccc1S2(=O)=O,No. of mice protected,Mus musculus [7],2
same,IC50,[1],11000 nM
same,No. of mice protected,Mus musculus [11],1
same,No. of mice protected,Mus musculus [12],2
N#Cc1c(O)ncc2c1Nc1cc(Cl)ccc1S2(=O)=O,IC50,[1],7600 nM
same,No. of mice protected,Mus musculus [11],1
same,No. of mice protected,Mus musculus [12],2
CN1c2ccccc2Sc2cn(C)c(=O)c(C#N)c21,No. of mice protected,Mus musculus [5],5
same,IC50,[1],100000 nM
same,No. of mice protected,Mus musculus [6],0
N#Cc1c(O)ncc2c1Nc1ccc(N)cc1S2,No. of mice protected,Mus musculus [5],5
same,IC50,[1],910 nM
same,No. of mice protected,Mus musculus [13],2
same,No. of mice protected,Mus musculus [14],7
N#Cc1c(O)ncc2c1Nc1ccccc1S2,No. of mice protected,Mus musculus [4],0
same,No. of mice protected,Mus musculus [15],1
same,IC50,[1],450 nM
same,No. of mice protected,Mus musculus [6],0
same,minimal effective dose,Mus musculus [16],60 mg/kg
same,No. of mice protected,Mus musculus [17],4
same,ED50,Mus musculus [3],62 mg/kg
N#Cc1c(O)ncc2c1Nc1ccc(Cl)cc1S2(=O)=O,No. of mice protected,Mus musculus [5],5
same,IC50,[1],634 nM
same,No. of mice protected,Mus musculus [11],1
Cn1cc2c(c(C#N)c1=O)Nc1ccccc1S2,IC50,[1],17000 nM
same,No. of mice protected,Mus musculus [6],0
same,No. of mice protected,Mus musculus [18],1
same,No. of mice protected,Mus musculus [2],2
N#Cc1c(O)ncc2c1Nc1cc(Cl)ccc1[S+]2[O-] (stereo unspecified),No. of mice protected,Mus musculus [4],0
same,No. of mice protected,Mus musculus [19],6
same,IC50,[1],35000 nM
same,No. of mice protected,Mus musculus [6],0
same,No. of mice protected,Mus musculus [12],2
Cc1nc(O)c(C#N)c2c1Sc1ccccc1N2,IC50,[1],1700 nM
same,No. of mice protected,Mus musculus [6],0
same,No. of mice protected,Mus musculus [18],1
same,No. of mice protected,Mus musculus [2],2
N#Cc1c(O)ncc2c1Nc1cc(Cl)ccc1S2,IC50,[1],400 nM
same,No. of mice protected,Mus musculus [8],1
same,No. of mice protected,Mus musculus [20],10
same,ED50,Mus musculus [3],26 mg/kg
same,ED50,Mus musculus [21],32 mg/kg
N#Cc1c(O)ncc2c1Nc1ccccc1[S+]2[O-] (stereo unspecified),No. of mice protected,Mus musculus [22],3
same,IC50,[1],4250 nM
same,No. of mice protected,Mus musculus [23],8
same,ED50,Mus musculus [21],41 mg/kg
